Screens (PubChem)
RAD54 branch: inhibitors of human RAD54 branch migration, primary screen, biochemical, fluorescence, single point; AID 602329, 2012; DNA repair and recombination protein RAD54-like (Homo sapiens), Q92698; 0.14% of 360,000 active; inhibition, % at 10.4 µM; RAD54 Holliday junction branch migration, FAM/BHQ fluorescence;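 active = mean normalized replicate activity at least 40 and at least half of replicates scoring 40 or more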;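 also: inhibitors cause a drop in the FAM fluorescence signal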
RAD52 inh: RAD52 DNA annealing inhibitors, primary screen, biochemical, FRET, single point, set 2; DNA repair protein RAD52 homolog (Homo sapiens), P43351; recombinant RAD52 DNA annealing, FRET fluorescence; inhibition, % at 18.7 µM; 0.46% of 360,000 active; AID 651710, 2012;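 active = every replicate showing at least 50% inhibition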
Target sequence (P43351 whole entry, looked up): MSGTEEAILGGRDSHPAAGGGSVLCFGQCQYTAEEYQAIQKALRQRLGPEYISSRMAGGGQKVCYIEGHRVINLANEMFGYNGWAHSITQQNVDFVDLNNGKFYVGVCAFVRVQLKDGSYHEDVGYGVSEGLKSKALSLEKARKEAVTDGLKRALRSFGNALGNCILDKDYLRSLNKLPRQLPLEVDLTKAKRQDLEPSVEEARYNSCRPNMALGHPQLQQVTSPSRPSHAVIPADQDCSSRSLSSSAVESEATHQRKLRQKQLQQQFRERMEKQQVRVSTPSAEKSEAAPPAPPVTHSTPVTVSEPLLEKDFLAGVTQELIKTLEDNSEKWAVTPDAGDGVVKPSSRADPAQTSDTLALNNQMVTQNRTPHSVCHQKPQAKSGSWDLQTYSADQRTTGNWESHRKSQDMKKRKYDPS
S100A4 inh HTS: inhibitors of S100A4-myosin IIA peptide binding, primary screen, biochemical, fluorescence polarization, TAMRA-MyoIIA peptide; Protein S100-A4 (Homo sapiens), P26447; inhibition, % at 10.7 µM; 0.14% of 360,000 active;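 active = mean inhibition of at least 70% across replicates, with every replicate also reaching that level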
Target sequence (P26447 whole entry, looked up): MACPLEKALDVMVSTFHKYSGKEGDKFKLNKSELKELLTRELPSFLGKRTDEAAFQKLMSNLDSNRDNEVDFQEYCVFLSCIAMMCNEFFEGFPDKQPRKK
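Test system – S100A4 monomer (human) · Compound – single-point compound testing · Schedule – 5 min incubation before reading · Probe or stimulus – TAMRA-labelled myosin IIA heavy-chain peptide probe, 5 nM · Benchmarks – neutral control DMSO, positive control TFP · Medium – Calcium-containing HEPES buffer, pH 7.2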
AF4-AF9 inh: inhibitors of AF4 peptide binding to AF9, primary screen, biochemical, AlphaScreen, biotin-AF4 peptide, FLAG-AF9, single point; Protein AF-9 (Homo sapiens), P42568; inhibition, % at 10 µM; 0.47% of 350,000 active; AID 651704, 2012;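 active = every replicate reaching a set inhibition limit, whatever the replicate mean, cut at about 25% in these data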
INS-1E GSIS act: GLuc luminescence reporter in INS-1E cells, primary screen for activators of glucose-dependent secretion of insulin. INS-1E GLuc reporter insulin secretion, 2-3 h. activation, % at 16.6 µM. 0.61% of 370,000 active. AID 743287, 2014;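 active = lowest replicate activation of at least 40%, so every replicate reaches that level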
Of the large screens only hits and unclear results are named; the others gave an inactive call; ! = a repeat was not active. Most compounds without a hit are left out; they make up all but 1.3% or so of the library.

Oc1ccccc1C1SC(c2ccccc2O)SC(c2ccccc2O)S1 (centres undefined)	INS-1E GSIS act 153
COCCNC(=S)Nc1ccc2nc(N3CCCC3)cc(C)c2c1	none (no result: RAD52 inh, S100A4 inh HTS, AF4-AF9 inh)
C[C@H]1CCCCO[C@H](CN(C)S(=O)(=O)c2cccs2)[C@@H](C)CN([C@@H](C)CO)C(=O)c2cc(NS(=O)(=O)c3cn(C)cn3)ccc2O1	RAD52 inh 59
C[C@H]1CN([C@@H](C)CO)S(=O)(=O)c2ccc(C#CC3CC3)cc2O[C@H]1CN(C)Cc1ccccn1	none
C[C@@H]1CCCCO[C@@H](CN(C)Cc2ccc(C(=O)O)cc2)[C@@H](C)CN([C@H](C)CO)C(=O)c2cc(NC(=O)c3ccncc3)ccc2O1	RAD52 inh 76
COc1ccc(CN(C)C[C@@H]2Oc3ccc(NC(=O)NC4CCCCC4)cc3C(=O)N([C@H](C)CO)C[C@H]2C)cc1	none
CCN1CCN(CC(=O)N2N=C(c3cccs3)CC2c2ccc(OC)c(OC)c2)C(=O)C1=O (centres undefined)	none
CC(=O)c1ccc(N(C)C)c2c(N(C)C)cccc12	none (no result: RAD52 inh, S100A4 inh HTS, AF4-AF9 inh, INS-1E GSIS act)
Cc1ccc(-c2csc(N(CCCN3CCOCC3)C(=O)c3ccco3)n2)cc1	none (no result: RAD52 inh, S100A4 inh HTS, AF4-AF9 inh)
COc1cccc(-c2ccc3n(c2=O)C[C@H]2[C@H](CO)[C@@H](C(=O)N4CCOCC4)N[C@@H]32)c1	S100A4 inh HTS 85
C=CCNC(=O)[C@H]1[C@@H]2C(=O)O[C@@H](c3ccccc3)[C@@H](c3ccccc3)N2[C@@H](c2ccc(O)cc2)[C@]12C(=O)Nc1ccc(C#CC3=CCCCC3)cc12	none (no result: INS-1E GSIS act)
CCCc1nnc2c(N(C)S(=O)(=O)c3ccc(C)cc3)nc3ccccc3n12	INS-1E GSIS act 68 (no result: RAD54 branch)
CO[C@H]1CN(C)C(=O)c2ccc(NC(=O)NC(C)C)cc2OC[C@H](C)N(S(C)(=O)=O)C[C@@H]1C	none (no result: RAD54 branch, RAD52 inh, S100A4 inh HTS, AF4-AF9 inh)
CCCCCCC(=O)Nc1ccc(C(=O)N/N=C/c2cccnc2)cc1	none (no result: RAD54 branch, RAD52 inh, S100A4 inh HTS, AF4-AF9 inh)
COc1cccc(S(=O)(=O)Nc2ccc(C(=O)N3CCCCCC3)cc2)c1	none
C[C@H]1CCCCO[C@H](CN(C)Cc2ccc(C(=O)O)cc2)[C@@H](C)CN([C@@H](C)CO)C(=O)c2cc(NC(=O)c3ccncc3)ccc2O1	RAD52 inh 102
NC1=NC[C@@H](Cc2ccc(O)cc2)N1CCC12CC3CC(CC(C3)C1)C2	INS-1E GSIS act 184
Cc1cccc(S(=O)(=O)N2CC[C@@H]3[C@H](CO)N(C)c4ccc(-c5cccc(C#N)c5)cc4[C@@H]32)c1	none
C[C@H]1CN([C@@H](C)CO)C(=O)c2cccc(NC(=O)C3CCCCC3)c2O[C@H]1CN(C)Cc1ccc(Cl)c(Cl)c1	none
COc1ccc(CC(N)c2csc(NC(=O)Nc3ccccc3Oc3ccccc3)n2)cc1 (centres undefined)	RAD52 inh 77
CC(C)CN(C(=O)c1cccc(S(=O)(=O)N2CCN(Cc3ccccc3)CC2)c1)C1CCS(=O)(=O)C1 (centres undefined)	AF4-AF9 inh 28
C[C@@H]1ON(C)[C@H]2C[C@H]3c4cc(Nc5ccccc5)ccc4CCN3C[C@@H]12	none (no result: RAD54 branch, AF4-AF9 inh)
CNC(=O)C[C@H]1CC[C@@H]2[C@@H](COc3ccc(NC(=O)Nc4c(C)noc4C)cc3C(=O)N2C)O1	none (no result: RAD54 branch, RAD52 inh, S100A4 inh HTS, AF4-AF9 inh)
CNC[C@@H]1OCCCC[C@@H](C)Oc2ccc(NS(=O)(=O)c3cccs3)cc2C(=O)N([C@H](C)CO)C[C@H]1C	S100A4 inh HTS 101
O=c1[nH]c2ccc(Br)cc2c(-c2ccccc2)c1N1CCOCC1	AF4-AF9 inh 25 (no result: INS-1E GSIS act)
CCN(C[C@@H]1[C@@H](c2ccc(-c3cccnc3)cc2)[C@@H](CO)N1C(C)=O)C(C)=O	none
CN=C1c2ccccc2CN1c1cccc(C(=O)OC)c1	INS-1E GSIS act 89 (no result: RAD52 inh, S100A4 inh HTS, AF4-AF9 inh)
CCCNC(=O)Nc1ccc2c(c1)OC[C@@H](C)N(Cc1cncnc1)C[C@@H](C)[C@H](OC)CN(C)C2=O	none
CC(Oc1cc2oc(=O)c3c(c2cc1Cl)CCCC3)C(=O)NCc1cccnc1 (centres undefined)	none
CCN(CC)CCNC(=O)c1cc2c(=O)n(CC)c3ccccc3c2s1	none (no result: INS-1E GSIS act)
O=C(C[C@H]1CC[C@@H]2[C@H](COC[C@@H](O)CN2S(=O)(=O)c2cccc(Cl)c2)O1)NC1CCCC1	AF4-AF9 inh 26
Cc1cc2ccccn2c1C(=O)c1cc([N+](=O)[O-])cc([N+](=O)[O-])c1	AF4-AF9 inh 33 (no result: RAD54 branch)
O=C(C[C@@H]1CC[C@@H]2[C@H](COC[C@@H](O)CN2S(=O)(=O)c2ccc(F)cc2)O1)NCC1CCCCC1	RAD52 inh 71, AF4-AF9 inh inconclusive
CCOc1ccc(-n2nc3c(Cl)nnc(C)c3c2C)cc1	AF4-AF9 inh 58
C[C@@H]1CN([C@@H](C)CO)C(=O)c2cc(NS(=O)(=O)c3cn(C)cn3)ccc2O[C@@H](C)CCCCO[C@@H]1CN(C)CC1CCCCC1	none
N#C[C@H]1[C@@H](c2ccccc2-c2cccc(F)c2)[C@@H](CO)N1C(=O)NC1CCCC1	none (no result: RAD54 branch)
O=C(Oc1ccc(-c2nccc(-c3ccccn3)n2)cc1)c1cccc(C(F)(F)F)c1	none (no result: RAD52 inh, S100A4 inh HTS, AF4-AF9 inh, INS-1E GSIS act)
COc1ccc(CN(C)C[C@@H]2Oc3ccc(NC(=O)Nc4c(C)noc4C)cc3C(=O)N([C@H](C)CO)C[C@H]2C)cc1	RAD54 branch 56
C[C@H]1CCCCO[C@H](CN(C)C(=O)c2ccccc2)[C@@H](C)CN([C@@H](C)CO)C(=O)c2cc(NC(=O)NC3CCCCC3)ccc2O1	S100A4 inh HTS 114
Cc1ccc(-c2csc(NC(=O)C[n+]3cc(-c4ccc(C)cc4)n4c3CCC4)n2)cc1	AF4-AF9 inh inconclusive (no result: RAD54 branch)
COc1ccc(NC(=O)N(C)C[C@H]2Oc3ccc(N(C)C)cc3C(=O)N([C@@H](C)CO)C[C@@H]2C)cc1	S100A4 inh HTS 103
COc1ccccc1S(=O)(=O)N[C@H]1C=C[C@H](CC(=O)NCc2cccc(F)c2)O[C@H]1CO	none
O=C(C[C@@H]1CC[C@H]2[C@@H](COC[C@@H](O)CN2S(=O)(=O)c2ccc(Cl)cc2)O1)NCC1CCCCC1	AF4-AF9 inh 34
Oc1c(CN2CCOCC2)cc(COCc2ccccc2)c2cccnc12	none (no result: RAD52 inh, S100A4 inh HTS, AF4-AF9 inh)
CC(=O)c1ccc(Nc2cc(C)nc3c(C)cc(C)cc23)cc1	none (no result: RAD54 branch)
C=CCN=c1scc(-c2ccccc2)n1/N=C/c1ccccn1	AF4-AF9 inh 28
O=C(C[C@H]1CC[C@@H]2[C@H](COC[C@H](O)CN2S(=O)(=O)c2ccc(F)cc2)O1)NCC1CCCCC1	RAD52 inh 59, AF4-AF9 inh 28
COc1cc(CNc2ncc(-c3ccc(Br)cc3)n2C)cc(OC)c1O	AF4-AF9 inh 25
CCC(=O)N1CC2(C1)[C@@H](c1ccccc1)[C@@H](CO)N2C(=O)c1cccnc1	none (no result: RAD54 branch)
C[C@@H]1CCCCO[C@@H](CN(C)CC2CCCCC2)[C@@H](C)CN([C@H](C)CO)C(=O)c2cc(NS(=O)(=O)c3cn(C)cn3)ccc2O1	S100A4 inh HTS 133
O=C(C[C@@H]1CC[C@@H]2[C@H](COC[C@H](O)CN2S(=O)(=O)c2ccc(F)cc2)O1)NCC1CC1	none
